In ChEMBL document CHEMBL3425494, “Design, synthesis, and antitumor evaluation of novel histone deacetylase inhibitors equipped with a phenylsulfonylfuroxan module as a nitric oxide donor” (J Med Chem, 2015):
pIC50: −log10 of the molar value. The source made the active and inactive calls. No cut-off for these calls is given here.

What was measured:
[1] = biological target: Histone deacetylase 4 (Homo sapiens, UniProt P56524); test: Inhibition of human recombinant HDAC4 expressed in baculovirus infected insect S9 cells using Ac-Leu-GlyLys(Tfa)-AMC as substrate after 30 mins by fluorescence assay
[2] = system: HEL; test: Antitumor activity against human HEL cells xenografted in BALB/c-nu mouse assessed as inhibition of tumor growth at 100 mg/kg/day, po administered for 21 days measured every 3 days during compound dosing relative to control; type: functional; conditions: read-out: TGI
In short: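 HEL s.c. xenografts in male BALB/c-nu mice (6–8 weeks), randomized at ~100 mm³, 6 per group; daily oral dosing for 21 days versus PBS/DMSO vehicle group. […] Student's two-tailed t test, p < 0.05.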

[3] = system: HEL; test: Cell cycle arrest in human HEL cells assessed as accumulation at G1 phase at 0.5 uM after 48 hrs by propidium iodide staining-based flow cytometric analysis (reference value: 47.87%); type: functional
[4] = Cytotoxicity against human HCT116 cells assessed as growth inhibition after 48 hrs by MTT assay; type: functional, cell-based; conditions: HCT-116, 48 h
[5] = biological target: T1, Protein deacetylase HDAC6 (Homo sapiens, UniProt Q9UBN7); test: Inhibition of full length human recombinant HDAC6 expressed in baculovirus infected insect S9 cells using Ac-Leu-GlyLys(Ac)-AMC as substrate after 30 mins by fluorescence assay
T1 sequence (Q9UBN7 whole entry): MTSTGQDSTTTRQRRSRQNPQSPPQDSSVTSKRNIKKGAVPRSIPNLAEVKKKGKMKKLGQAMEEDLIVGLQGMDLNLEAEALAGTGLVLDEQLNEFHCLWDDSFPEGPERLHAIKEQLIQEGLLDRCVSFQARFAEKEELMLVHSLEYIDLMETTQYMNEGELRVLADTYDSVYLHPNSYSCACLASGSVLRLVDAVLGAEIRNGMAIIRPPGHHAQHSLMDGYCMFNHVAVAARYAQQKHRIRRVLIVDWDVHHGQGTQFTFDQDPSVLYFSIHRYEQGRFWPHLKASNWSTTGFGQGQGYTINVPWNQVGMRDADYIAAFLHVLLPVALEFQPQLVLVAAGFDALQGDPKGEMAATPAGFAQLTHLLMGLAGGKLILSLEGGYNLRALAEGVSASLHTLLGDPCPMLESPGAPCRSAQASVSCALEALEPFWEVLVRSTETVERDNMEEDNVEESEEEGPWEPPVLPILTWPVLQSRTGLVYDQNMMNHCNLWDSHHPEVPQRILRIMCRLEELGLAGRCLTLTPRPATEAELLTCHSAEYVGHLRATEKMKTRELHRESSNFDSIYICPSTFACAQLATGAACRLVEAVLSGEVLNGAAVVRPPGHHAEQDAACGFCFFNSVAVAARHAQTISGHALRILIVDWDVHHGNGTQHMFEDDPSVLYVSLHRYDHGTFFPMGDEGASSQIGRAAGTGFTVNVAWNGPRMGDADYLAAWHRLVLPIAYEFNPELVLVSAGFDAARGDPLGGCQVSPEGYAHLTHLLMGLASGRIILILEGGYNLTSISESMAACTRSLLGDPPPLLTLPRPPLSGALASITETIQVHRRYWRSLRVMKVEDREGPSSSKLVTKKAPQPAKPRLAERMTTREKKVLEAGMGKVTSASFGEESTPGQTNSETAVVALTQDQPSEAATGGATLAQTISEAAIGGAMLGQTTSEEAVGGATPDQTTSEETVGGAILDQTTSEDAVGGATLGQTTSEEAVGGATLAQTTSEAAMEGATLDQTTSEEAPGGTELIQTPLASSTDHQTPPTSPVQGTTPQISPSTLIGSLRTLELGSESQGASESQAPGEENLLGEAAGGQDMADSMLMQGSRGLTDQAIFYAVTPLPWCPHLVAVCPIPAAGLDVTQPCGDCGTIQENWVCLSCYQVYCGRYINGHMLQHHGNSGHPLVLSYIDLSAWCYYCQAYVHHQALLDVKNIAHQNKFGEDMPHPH

[6] = biological target: Histone deacetylase 3 (Homo sapiens, UniProt O15379); test: Inhibition of full length human recombinant HDAC3 expressed in baculovirus infected insect S9 cells using Ac-Leu-GlyLys(Ac)-AMC as substrate after 30 mins by fluorescence assay
[7] = biological target: T2, Histone deacetylase 11 (Homo sapiens, UniProt Q96DB2); test: Inhibition of full length human recombinant HDAC11 expressed in baculovirus infected insect S9 cells after 30 mins by fluorescence assay
T2 sequence (Q96DB2 whole entry): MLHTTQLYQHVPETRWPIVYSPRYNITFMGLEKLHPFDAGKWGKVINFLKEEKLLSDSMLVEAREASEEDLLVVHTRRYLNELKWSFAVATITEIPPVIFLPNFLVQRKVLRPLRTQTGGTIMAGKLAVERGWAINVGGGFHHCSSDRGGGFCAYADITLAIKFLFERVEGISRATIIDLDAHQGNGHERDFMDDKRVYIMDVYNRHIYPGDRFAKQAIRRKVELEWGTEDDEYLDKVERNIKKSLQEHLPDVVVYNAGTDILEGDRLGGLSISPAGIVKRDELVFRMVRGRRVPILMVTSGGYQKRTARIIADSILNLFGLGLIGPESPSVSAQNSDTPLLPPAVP

[8] = biological target: Histone deacetylase 2 (Homo sapiens) (UniProt Q92769); conditions: HEL, 1 to 10 uM
[9] = biological target: Histone deacetylase 2 (Homo sapiens) (UniProt Q92769); conditions: HEL, 10 uM
[10] = system: HEL; test: Induction of apoptosis in human HEL cells after 24 hrs by 7-AAD-annexin-V/propidium iodide staining-based flow cytometric analysis; type: functional, cell-based
In short: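 HEL cells (1 × 10⁵/well) grown 24 h, then treated 24 h at 0.5, 1 or 2 µM in fresh medium; 0.1% DMSO control. Cells collected, washed with cold PBS, stained in binding buffer with 7-AAD and propidium iodide (PE-Annexin V kit) 15 min at 25 °C in the dark; apoptotic fraction by flow cytometry.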

[11] = system: Mus musculus; test: Toxicity in BALB/c-nu mouse xenografted with human HEL cells assessed as body weight loss at 120 mg/kg/day, po administered for 21 days measured everyday during compound dosing; type: organism-based; design: route oral; conditions: in vivo, 504 h
In short: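 Male BALB/c-nu mice with s.c. HEL xenografts, 6 per group, given 120 mg/kg/day orally for 21 days; vehicle group received PBS containing DMSO. Body weight monitored regularly during treatment; mean ± SD.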

Histone deacetylase 2 (Homo sapiens), sequence (Q92769 whole entry): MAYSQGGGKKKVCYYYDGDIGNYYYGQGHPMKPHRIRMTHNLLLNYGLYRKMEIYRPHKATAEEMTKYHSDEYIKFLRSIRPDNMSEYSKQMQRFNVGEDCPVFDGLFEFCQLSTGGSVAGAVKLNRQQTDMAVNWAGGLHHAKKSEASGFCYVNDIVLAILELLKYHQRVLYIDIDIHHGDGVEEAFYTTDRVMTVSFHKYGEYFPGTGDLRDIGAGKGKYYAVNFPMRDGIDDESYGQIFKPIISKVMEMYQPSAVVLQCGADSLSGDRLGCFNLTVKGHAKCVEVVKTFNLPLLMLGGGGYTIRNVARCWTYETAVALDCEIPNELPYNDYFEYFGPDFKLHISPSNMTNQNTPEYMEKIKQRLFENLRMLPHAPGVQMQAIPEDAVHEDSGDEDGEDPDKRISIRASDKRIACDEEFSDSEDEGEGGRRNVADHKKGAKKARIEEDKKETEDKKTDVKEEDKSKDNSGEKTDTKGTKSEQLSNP
Histone deacetylase 4, sequence (P56524 whole entry): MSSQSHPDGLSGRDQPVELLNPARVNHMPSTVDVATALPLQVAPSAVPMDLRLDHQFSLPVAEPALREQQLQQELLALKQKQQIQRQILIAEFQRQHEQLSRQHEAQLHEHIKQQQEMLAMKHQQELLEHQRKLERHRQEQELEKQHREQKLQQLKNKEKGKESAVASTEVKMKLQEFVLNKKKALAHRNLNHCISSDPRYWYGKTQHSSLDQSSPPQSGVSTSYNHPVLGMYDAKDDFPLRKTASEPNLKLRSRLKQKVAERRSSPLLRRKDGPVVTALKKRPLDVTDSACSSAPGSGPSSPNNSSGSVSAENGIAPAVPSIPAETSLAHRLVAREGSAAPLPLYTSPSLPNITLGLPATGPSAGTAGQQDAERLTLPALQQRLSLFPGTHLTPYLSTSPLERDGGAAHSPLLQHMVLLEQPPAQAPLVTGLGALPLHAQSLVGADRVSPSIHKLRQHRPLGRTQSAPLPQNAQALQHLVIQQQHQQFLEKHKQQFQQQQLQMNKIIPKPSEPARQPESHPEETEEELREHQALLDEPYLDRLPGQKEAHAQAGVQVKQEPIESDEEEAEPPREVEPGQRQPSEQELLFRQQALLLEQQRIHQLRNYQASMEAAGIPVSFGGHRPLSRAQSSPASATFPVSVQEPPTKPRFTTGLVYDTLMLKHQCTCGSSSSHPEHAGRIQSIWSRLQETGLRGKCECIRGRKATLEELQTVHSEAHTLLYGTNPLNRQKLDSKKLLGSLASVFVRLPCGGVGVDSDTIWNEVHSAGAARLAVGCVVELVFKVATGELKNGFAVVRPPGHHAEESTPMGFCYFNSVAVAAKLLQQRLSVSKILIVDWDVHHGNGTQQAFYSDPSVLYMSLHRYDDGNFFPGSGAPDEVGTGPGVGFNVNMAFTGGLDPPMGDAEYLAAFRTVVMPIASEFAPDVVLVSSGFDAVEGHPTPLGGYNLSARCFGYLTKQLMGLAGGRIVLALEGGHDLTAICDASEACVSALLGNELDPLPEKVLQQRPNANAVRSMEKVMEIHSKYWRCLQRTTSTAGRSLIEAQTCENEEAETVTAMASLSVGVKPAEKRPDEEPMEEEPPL
Histone deacetylase 3, sequence (O15379 whole entry): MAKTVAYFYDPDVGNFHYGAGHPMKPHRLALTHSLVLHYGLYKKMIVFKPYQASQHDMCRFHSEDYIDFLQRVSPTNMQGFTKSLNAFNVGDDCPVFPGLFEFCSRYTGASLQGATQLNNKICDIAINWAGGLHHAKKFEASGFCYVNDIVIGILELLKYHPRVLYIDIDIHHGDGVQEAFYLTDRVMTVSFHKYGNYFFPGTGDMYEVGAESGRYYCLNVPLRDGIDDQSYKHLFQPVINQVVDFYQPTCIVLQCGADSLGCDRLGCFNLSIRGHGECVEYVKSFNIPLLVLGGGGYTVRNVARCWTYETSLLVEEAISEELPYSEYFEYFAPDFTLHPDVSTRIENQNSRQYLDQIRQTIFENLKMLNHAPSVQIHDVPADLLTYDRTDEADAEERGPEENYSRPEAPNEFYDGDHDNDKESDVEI

pIC50 [1]: 7.52
pIC50 [5]: 8.13
pIC50 [6]: 6.27
pIC50 [7]: 6.22
inhibition [8]: Active
inhibition [9]: inactive
Compound: O=C(CCCCCOc1no[n+]([O-])c1S(=O)(=O)c1ccccc1)NO
inhibition in vivo at 100 mg/kg/day [2]: 38%
Activity [3]: 90.24%
pIC50 [4]: 5.82
Activity [10]: Dose-dependent effect
Activity [11]: Non-toxic
